Consider 7 molecules from ChEMBL document CHEMBL1156410, “Design and synthesis of a combinatorial chemistry library of 7-acyl, 10-acyl, and 7,10-diacyl analogues of paclitaxel (taxol) using solid phase synthesis” (J Nat Prod, 2002).

pIC50: −log10 of the molar value. Converted amounts (≈) assume the structure as drawn.

The test system of one series is A2780. The experiment in a line: Cytotoxicity against human A2780 cells. It is filed as functional, cell-based.
Series [1] can be described thus: Induction of tubulin polymerization by DAPI fluorescence method. The following applies: read-out: I50. In outline:
(§1)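 Microplate assay in PMEG buffer (100 mM PIPES, 1 mM MgSO₄, 2 mM EGTA, 0.1 mM GTP, pH 6.9) containing ligand; DAPI final 10 µM, tubulin final 5 µM. Fluorescence followed at 37 °C, excitation 360/40 nm, emission 460/40 nm. Change in fluorescence normalized to the curve of 10 µM paclitaxel standard. Samples in duplicate, triplicate or quadruplicate; concentrations over 2 orders of magnitude tested.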

A short description of series [2]: Octanol-water partition coefficient, log P in 0.1 N aqueous HCl. It is filed as physicochemical. Summed up: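 Compound partitioned between 1-octanol and 0.1 N aqueous HCl with vigorous shaking for 1 h.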
Series [3] can be described thus: Induction of tubulin polymerization at 0.1 uM by DAPI fluorescence method relative to control. In outline: as §1
Series [4] can be described thus: Induction of tubulin polymerization at 1 uM by DAPI fluorescence method relative to control. Summed up:
as §1

Series [5] in a line: Induction of tubulin polymerization at 10 uM by DAPI fluorescence method relative to control. Summed up:
as §1

For the molecule `CC(=O)O[C@@]12CO[C@@H]1C[C@H](OC(=O)CN1CCN(Cc3ccc4c(c3)OCO4)CC1)[C@@]1(C)C(=O)[C@H](O)C3=C(C)[C@@H](OC(=O)[C@H](O)[C@@H](NC(=O)c4ccccc4)c4ccccc4)C[C@@](O)([C@@H](OC(=O)c4ccccc4)[C@H]21)C3(C)C`, inhibition with A2780 was half-maximal at 0.02 µg/mL (≈ 0.0187 µM) (IC50). For the same molecule, the pIC50 in series [1] is 5.11.
The like results for `CC(=O)O[C@@]12CO[C@@H]1C[C@H](OC(=O)CN1CCCCC1)[C@@]1(C)C(=O)[C@H](O)C3=C(C)[C@@H](OC(=O)[C@H](O)[C@@H](NC(=O)c4ccccc4)c4ccccc4)C[C@@](O)([C@@H](OC(=O)c4ccccc4)[C@H]21)C3(C)C` were, in that order, 0.18 µg/mL (≈ 0.192 µM) and 5.99.
`CC(=O)O[C@@]12CO[C@@H]1C[C@H](OC(=O)CN1CCOCC1)[C@@]1(C)C(=O)[C@H](O)C3=C(C)[C@@H](OC(=O)[C@H](O)[C@@H](NC(=O)c4ccccc4)c4ccccc4)C[C@@](O)([C@@H](OC(=O)c4ccccc4)[C@H]21)C3(C)C` came in with an IC50 with A2780 of 0.2 µg/mL (≈ 0.213 µM). For the same molecule, the pIC50 in series [1] was 5.89.
Consider `CC(=O)O[C@@]12CO[C@@H]1C[C@H](OC(=O)CN1CCN(c3ccc(C(C)=O)cc3)CC1)[C@@]1(C)C(=O)[C@H](O)C3=C(C)[C@@H](OC(=O)[C@H](O)[C@@H](NC(=O)c4ccccc4)c4ccccc4)C[C@@](O)([C@@H](OC(=O)c4ccccc4)[C@H]21)C3(C)C`, for which, in the series with A2780, the midpoint of inhibition, the IC50, lay at 0.9 µg/mL (≈ 0.852 µM). For the same molecule, in series [1], the pIC50 is 5.36.
In the series with A2780, `CC(=O)O[C@@]12CO[C@@H]1C[C@H](OC(=O)CN1CCN(c3ccccn3)CC1)[C@@]1(C)C(=O)[C@H](O)C3=C(C)[C@@H](OC(=O)[C@H](O)[C@@H](NC(=O)c4ccccc4)c4ccccc4)C[C@@](O)([C@@H](OC(=O)c4ccccc4)[C@H]21)C3(C)C` displayed an IC50 of 0.014 µg/mL (≈ 0.0138 µM). Also, in series [1], the pIC50 was 5.78. In series [2], this molecule registered a logP of 0.155.
`CC(=O)O[C@@]12CO[C@@H]1C[C@H](OC(=O)CN1CCN(C)CC1)[C@@]1(C)C(=O)[C@H](O)C3=C(C)[C@@H](OC(=O)[C@H](O)[C@@H](NC(=O)c4ccccc4)c4ccccc4)C[C@@](O)([C@@H](OC(=O)c4ccccc4)[C@H]21)C3(C)C`: in the series on A2780, the midpoint of inhibition, the IC50, lay at 0.67 µg/mL (≈ 0.704 µM). The pIC50 in series [1] was 6.23.
As to `CC(=O)O[C@H]1C(=O)[C@@]2(C)[C@H]([C@H](OC(=O)c3ccccc3)[C@]3(O)C[C@H](OC(=O)[C@H](O)[C@@H](NC(=O)c4ccccc4)c4ccccc4)C(C)=C1C3(C)C)[C@]1(OC(C)=O)CO[C@@H]1C[C@@H]2O` [PACLITAXEL], the Activity in series [3] turned out to be 2.3%; in series [4], 66%; in series [5], 100%. In addition, the IC50 in the series on A2780 was 0.136 µg/mL (≈ 0.159 µM). Also, the pIC50 in series [1] is 6.26. This molecule also displayed a logP in series [2] of 0.017.

The IC50 is the concentration that inhibits the measured activity by half. Low values mean higher potency, high ones lower potency. As a reminder, the logP is the decadic logarithm of the partition coefficient of the neutral form, usually between octanol and water. A low value points to a more hydrophilic compound.
